Results: ChEMBL document CHEMBL1123617, “Antipsychotic activity of substituted gamma-carbolines” (J Med Chem, 1987)
Each block holds one compound with its values, some of them ahead of it.

Columns and labels:
Mus musculus [1] = test: Ability to inhibit apomorphine (APO) induced stereotyped behavior in mice by intraperitoneal administration of compound; value may range from 22 to 31; type: functional; details: ip
Rattus norvegicus [2] = test: Potential antipsychotic activity was assessed by measuring the ability to block the conditioned avoidance response(CAR) in rats on oral administration; type: functional
Mus musculus [3] = test: Ability to inhibit apomorphine (APO) induced climbing behavior in mice by intraperitoneal administration of compound.; value may range from 1 to 23; type: functional; details: ip
Rattus norvegicus [4] = test: Potential antipsychotic activity was assessed by measuring the ability to block the conditioned avoidance response(CAR) in rats on oral administration; value may range from 26 to 51; type: functional
In short: (§1)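 Each session had 60 trials, with a control session before every drug run. Trials with no avoidance response (avoidance block) were summed over rats at each dose and expressed as a percentage of total trials. Control avoidance was set at 100%. The dose giving 50% block (AB50) was fitted by least squares.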

[5] = biological target: T1, Serotonin 2 (5-HT2) receptor (Rattus norvegicus, UniProt P30994+P08909+P14842); test: In vitro 5-hydroxytryptamine 2 receptor affinity by using [3H]spiperone as the radioligand in rat cortical tissue; value may range from 197 to 341
[6] = biological target: D(2) dopamine receptor (Rattus norvegicus) (UniProt P61169); test: In vitro Dopamine receptor D2 affinity by using [3H]spiperone as the radioligand in rat limbic system at 1 uM; type: tissue-based
Rattus norvegicus [7] = test: Potential antipsychotic activity was assessed by measuring the ability to block the conditioned avoidance response(CAR) in rats on oral administration; value may range from 4 to 10; type: functional; in short: as §1
[8] = biological target: T1, Serotonin 2 (5-HT2) receptor; test: In vitro 5-hydroxytryptamine 2 receptor affinity by using [3H]spiperone as the radioligand in rat cortical tissue; value may range from 2.4 to 5.3
D(2) dopamine receptor [9] = biological target: T2, D(2) dopamine receptor (Rattus norvegicus, UniProt P61169); test: In vitro Dopamine receptor D2 affinity by using [3H]-Spiperone as the radioligand in rat limbic system at 1 uM concentration of compound; value may range from 4 to 15; type: tissue-based
Rattus norvegicus [10] = test: Potential antipsychotic activity was assessed by measuring the ability to block the conditioned avoidance response(CAR) in rats on oral administration; value may range from 10 to 31; type: functional; in short: as §1
[11] = biological target: T1, Serotonin 2 (5-HT2) receptor; test: In vitro 5-hydroxytryptamine 2 receptor affinity by using [3H]spiperone as the radioligand in rat cortical tissue.; value may range from 76 to 299
D(2) dopamine receptor [12] = biological target: T2, D(2) dopamine receptor; test: In vitro Dopamine receptor D2 affinity by using [3H]spiperone as the radioligand in rat limbic system at 1 uM concentration of compound; value may range from 84 to 130; type: tissue-based
Mus musculus [13] = test: Ability to inhibit apomorphine (APO) induced climbing behavior in mice by intraperitoneal administration of compound; value may range from 1 to 13; type: functional; details: ip
In short: (§2)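 Male CF-1 mice (20–25 g), acclimated at least 3 days, were given compound ip in 0.25% Tween 80 at 1, 10, 30 and 60 mg/kg (six mice per dose), alongside a concurrent vehicle group. Apomorphine 1 mg/kg sc was given 30 min later. Scoring at 5 min: stereotypy (sniffing-licking-gnawing) 0/1; climbing 0–2.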

Mus musculus [14] = test: Ability to inhibit apomorphine (APO) induced stereotyped behavior in mice by intraperitoneal administration of compound; value may range from 7 to 18; type: functional; details: ip; in short: as §2
[15] = biological target: T1, Serotonin 2 (5-HT2) receptor; test: In vitro 5-hydroxytryptamine 2 receptor affinity by using [3H]spiperone as the radioligand in rat cortical tissue; value may range from 29 to 132
Rattus norvegicus [16] = test: Potential antipsychotic activity was assessed by measuring the ability to block the conditioned avoidance response(CAR) in rats on oral administration; insigniificant activity, ip in shelf jump tset; type: functional
[17] = biological target: D(2) dopamine receptor (Rattus norvegicus) (UniProt P61169); test: In vitro Dopamine receptor D2 affinity by using [3H]spiperone as the radioligand in rat limbic system at 1 uM concentration of compound; type: tissue-based
[18] = biological target: T1, Serotonin 2 (5-HT2) receptor; test: In vitro 5-hydroxytryptamine 2 receptor affinity by using [3H]spiperone as the radioligand in rat cortical tissue; value may range from 6 to 75
Rattus norvegicus [19] = test: Potential antipsychotic activity was assessed by measuring the ability to block the conditioned avoidance response(CAR) in rats on oral administration; value may range from 8 to 35; type: functional; in short: as §1
D(2) dopamine receptor [20] = biological target: T2, D(2) dopamine receptor; test: In vitro Dopamine receptor D2 affinity by using [3H]spiperone as the radioligand in rat limbic system at 1 uM concentration of compound; value may range from 3 to 10; type: tissue-based
Rattus norvegicus [21] = test: Potential antipsychotic activity was assessed by measuring the ability to block the conditioned avoidance response(CAR) in rats on oral administration.; type: functional
D(2) dopamine receptor [22] = biological target: T2, D(2) dopamine receptor; test: In vitro Dopamine receptor D2 affinity by using [3H]spiperone as the radioligand in rat limbic system at 1 uM concentration of compound; value may range from 0.7 to 1.5; type: tissue-based
D(2) dopamine receptor [23] = biological target: T2, D(2) dopamine receptor; test: In vitro Dopamine receptor D2 affinity by using [3H]spiperone as the radioligand in rat limbic system at 1 uM concentration of compound; value may range from 72 to 141; type: tissue-based
Rattus norvegicus [24] = test: Potential antipsychotic activity was assessed by measuring the ability to block the conditioned avoidance response(CAR) in rats on oral administration; indicates insignificant activity; type: functional
D(2) dopamine receptor [25] = biological target: T2, D(2) dopamine receptor; test: In vitro Dopamine receptor D2 affinity by using [3H]spiperone as the radioligand in rat limbic system at 1 uM concentration of compound; value may range from 238 to 401; type: tissue-based

T2 sequence (P61169 whole entry): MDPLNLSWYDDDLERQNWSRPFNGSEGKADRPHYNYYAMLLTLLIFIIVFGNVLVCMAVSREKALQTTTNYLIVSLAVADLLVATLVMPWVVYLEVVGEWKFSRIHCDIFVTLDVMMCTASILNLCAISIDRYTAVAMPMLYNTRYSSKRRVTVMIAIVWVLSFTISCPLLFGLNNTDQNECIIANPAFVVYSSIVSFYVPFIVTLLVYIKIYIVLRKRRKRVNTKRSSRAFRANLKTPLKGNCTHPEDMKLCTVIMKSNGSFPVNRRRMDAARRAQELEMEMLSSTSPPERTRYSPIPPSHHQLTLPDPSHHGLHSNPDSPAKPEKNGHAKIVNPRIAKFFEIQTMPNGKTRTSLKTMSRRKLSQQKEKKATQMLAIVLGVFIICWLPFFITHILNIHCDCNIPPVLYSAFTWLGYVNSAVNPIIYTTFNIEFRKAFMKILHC
Chain of D(2) dopamine receptor (Rattus norvegicus) (P61169 whole entry): as above

Compound: CN1CCN(C2=Nc3cc(Cl)ccc3Nc3ccccc32)CC1 [CLOZAPINE]
ED50 (Mus musculus [1]): 26 mg/kg
AB50 (Rattus norvegicus [2]): 11 mg/kg
ED50 (Mus musculus [3]): 5 mg/kg

Ki [5]: 252 nM
inhibition [6]: 43%
Compound: Cl.c1cncc(CCCN2CCc3[nH]c4ccccc4c3C2)c1
AB50 (Rattus norvegicus [4]): 33 mg/kg

Ki [8]: 3.6 nM
Compound: Cl.Fc1ccc(-n2c3c(c4cc(F)ccc42)CN(CCc2ccccn2)CC3)cc1
AB50 (Rattus norvegicus [7]): 6 mg/kg

Ki (D(2) dopamine receptor [9]): 7 nM
Compound: Fc1ccc(-n2c3c(c4cc(F)ccc42)CN(CCCCc2ccncc2)CC3)cc1

Ki [11]: 136 nM
Ki (D(2) dopamine receptor [12]): 104 nM
Compound: Cl.Fc1ccc2[nH]c3c(c2c1)CN(CCCc1cccnc1)CC3 [GEVOTROLINE HYDROCHLORIDE]
AB50 (Rattus norvegicus [10]): 14 mg/kg
ED50 (Mus musculus [13]): 4 mg/kg
ED50 (Mus musculus [14]): 11 mg/kg

Ki [15]: 60 nM
Compound: Cl.Clc1ccc2[nH]c3c(c2c1)CN(CCCCc1ccncc1)CC3
AB50 (Rattus norvegicus [2]): 36 mg/kg

Compound: CC1CN(CCCN2CCc3[nH]c4ccc(Cl)cc4c3C2)CC(C)N1.Cl (configuration not stated)
AB50 (Rattus norvegicus [16]): >40 mg/kg

inhibition [17]: 33%
Compound: c1ccc(CCN2CCc3[nH]c4ccccc4c3C2)nc1

Ki [18]: 23 nM
Ki (D(2) dopamine receptor [20]): 5 nM
Compound: Cl.Fc1ccc(-n2c3c(c4cc(F)ccc42)CN(CCc2cnccn2)CC3)cc1
AB50 (Rattus norvegicus [19]): 16 mg/kg

Ki (D(2) dopamine receptor [22]): 1 nM
Compound: Cl.Fc1ccc(-n2c3c(c4cc(F)ccc42)CN(CCc2ccc4ccccc4n2)CC3)cc1
AB50 (Rattus norvegicus [21]): 40 mg/kg

Ki (D(2) dopamine receptor [23]): 103 nM
Compound: Cl.Clc1ccc2[nH]c3c(c2c1)CN(CCc1ccccn1)CC3
AB50 (Rattus norvegicus [24]): >40 mg/kg

Ki (D(2) dopamine receptor [25]): 331 nM
Compound: c1ccc2nc(CCN3CCc4[nH]c5ccccc5c4C3)ccc2c1

Compound: Cl.Clc1ccc2[nH]c3c(c2c1)CN(CCc1ccc2ccccc2n1)CC3
AB50 (Rattus norvegicus [21]): >40 mg/kg
